Here are results for 16 compounds from PubChem BioAssay.

The target of experiment [1] is Pantothenate synthetase (Mycobacterium tuberculosis (strain ATCC 25618 / H37Rv)) (UniProt P9WIL5). The experiment in a line: Recombinant Mtb pantothenate synthetase (PanC) inhibitors, coupled enzyme, confirmatory (AID 375).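 Also: 0% = full reaction with vehicle and 100% = no enzyme background.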 To be noted: coupled enzyme assay; at 10 µM, stronger effect = higher value.
The nature of experiment [2]: reducers of endogenous Her2 protein level, primary screen, SKBR3 breast tumor cells, AlphaScreen, ATP viability (AID 461;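 active = Her2 level under about 52% in both replicate screens, with viability over 70% of control, limit read from the data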;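 as to Her2 level: lower value means less Her2 protein in the cells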;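 as to viability: percent of carrier control wells set as 100% viability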). To be noted: 18-24 h, measured here: SKBR3 viability, ATP luminescence, at 10 µM.
Experiment [3] deals with Receptor tyrosine-protein kinase erbB-2 (Homo sapiens) (UniProt P04626). The experiment is described as above. To be noted: 18-24 h, at 10 µM, stronger effect = lower value.
Experiment [4] is described as follows: SK-BR-3 cell growth inhibitors, pilot screen, 24 h, human (AID 572;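 active = viability at or below 10% of carrier control in both of two separate runs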;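 also: compound exposure lasted between 18 and 24 h rather than exactly 24 h; 100% = carrier-treated control wells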). Particulars: SK-BR-3 viability, CellTiter-Glo luminescence, at 10 µM, stronger effect = lower value. (ATP-based viability assays read luminescence as a measure of living cells.)
Experiment [5] can be described thus: HUVEC growth inhibition – cell-based, human, primary screen (AID 575;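 active = viability at or below 30% in both replicate assays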;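 also: 100% = median of untreated cell wells with 0.1% DMSO on each plate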). Particulars: HUVEC proliferation, CellTiter-Glo luminescence, 72 h; at 10 µM; stronger effect = lower value. In a few lines: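 Material: primary human umbilical vein endothelial cells / Schedule: 72 h exposure, 37 °C, 5% CO2, 30 min RT equilibration / Signal: ATP-based CellTiter-Glo luminescent read / Read-out basis: percent of median DMSO-control luminescence / Control set: 32 DMSO-only cell-control wells (high), 32 MePR drug-control wells (low) per plate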

Experiment [6] can be described thus: growth inhibitors of H69AR lung tumor, primary screen, human, duplicate replicates (AID 580;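 active = viability at or under a set limit in both replicates, limit being median viability minus 3 SD, cut at about 48% in these data, passing the limit was not always enough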;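 also: 100% = mean luminescence of untreated wells and 0% = no signal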). Particulars: H69AR lung tumor cells viability, ATP luminescence, 72 h; at 10 µM; stronger effect = lower value.
Experiment [7] can be described thus: reversal of MRP1-mediated doxorubicin resistance, pilot screen, H69AR cells, doxorubicin co-treatment (AID 601;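 active = viability loss from added drug above about 55%, and viability with drug at most 40%, in both replicates, limit read from the data, passing the limit was not always enough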). Particulars: CellTiter-Glo, 72 h, at 10 µM; for differential viability (reversal): stronger effect = higher value.
A short description of experiment [8]: 384-well plate pilot, post-Golgi transport modulator project, inhibition of yeast transport mutant growth (AID 636; in the data active = inhibition above about 31%). Particulars: absorbance 615 nm, about 18 h, stronger effect = higher value.
Experiment [9] in a line: growth suppression of yeast trafficking mutant, preliminary HTS, modulators of trafficking downstream of Golgi apparatus project, 1536-format plate, OD 615 nm (AID 637; in the data active = inhibition above about 30%). Particulars: yeast transport mutant growth, absorbance 615 nm, 18 h; stronger effect = higher value.
The mark [10] stands for this setting: H69AR cells + 2 uM doxorubicin, measured here: viability with 2 uM doxorubicin, stronger effect = lower value.
[11] abbreviates: H69AR cells, compound alone cytotoxicity.

Active and inactive are the calls of the source. Unless noted, no rule for the calls is given here. Peptide text beside a SMILES is read from it.

Sequence of Receptor tyrosine-protein kinase erbB-2 (Homo sapiens) (P04626 whole entry, looked up): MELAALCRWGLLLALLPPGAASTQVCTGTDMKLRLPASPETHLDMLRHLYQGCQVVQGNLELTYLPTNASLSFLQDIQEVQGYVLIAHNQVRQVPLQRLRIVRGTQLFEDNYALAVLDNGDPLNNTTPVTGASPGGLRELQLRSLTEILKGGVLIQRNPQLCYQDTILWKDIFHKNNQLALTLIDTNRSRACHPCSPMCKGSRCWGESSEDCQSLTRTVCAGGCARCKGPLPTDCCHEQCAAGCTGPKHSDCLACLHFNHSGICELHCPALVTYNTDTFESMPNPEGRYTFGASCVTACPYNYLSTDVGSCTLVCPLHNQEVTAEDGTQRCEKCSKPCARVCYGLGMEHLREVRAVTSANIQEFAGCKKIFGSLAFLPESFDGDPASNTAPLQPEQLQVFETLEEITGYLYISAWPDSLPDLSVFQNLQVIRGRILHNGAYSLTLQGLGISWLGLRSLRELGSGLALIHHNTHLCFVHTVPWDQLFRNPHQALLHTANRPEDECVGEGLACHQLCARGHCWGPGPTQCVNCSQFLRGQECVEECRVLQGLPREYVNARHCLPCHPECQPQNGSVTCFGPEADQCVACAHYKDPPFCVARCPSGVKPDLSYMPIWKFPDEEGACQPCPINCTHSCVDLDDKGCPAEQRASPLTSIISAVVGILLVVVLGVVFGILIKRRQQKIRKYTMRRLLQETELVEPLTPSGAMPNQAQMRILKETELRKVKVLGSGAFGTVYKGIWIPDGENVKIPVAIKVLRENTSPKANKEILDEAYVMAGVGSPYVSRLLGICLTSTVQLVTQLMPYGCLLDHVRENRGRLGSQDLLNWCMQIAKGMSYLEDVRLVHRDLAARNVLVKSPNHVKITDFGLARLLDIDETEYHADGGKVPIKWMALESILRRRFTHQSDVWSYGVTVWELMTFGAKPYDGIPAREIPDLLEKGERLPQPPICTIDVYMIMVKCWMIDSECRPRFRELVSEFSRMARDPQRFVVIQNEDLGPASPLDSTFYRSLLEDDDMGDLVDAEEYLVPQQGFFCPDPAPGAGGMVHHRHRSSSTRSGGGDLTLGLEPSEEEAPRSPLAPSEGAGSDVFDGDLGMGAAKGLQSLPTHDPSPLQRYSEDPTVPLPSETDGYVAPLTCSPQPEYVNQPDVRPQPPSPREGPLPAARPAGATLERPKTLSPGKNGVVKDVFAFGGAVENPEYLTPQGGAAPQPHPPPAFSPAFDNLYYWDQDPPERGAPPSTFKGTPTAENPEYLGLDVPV
Sequence of Pantothenate synthetase (Mycobacterium tuberculosis (strain ATCC 25618 / H37Rv)) (P9WIL5 whole entry, looked up): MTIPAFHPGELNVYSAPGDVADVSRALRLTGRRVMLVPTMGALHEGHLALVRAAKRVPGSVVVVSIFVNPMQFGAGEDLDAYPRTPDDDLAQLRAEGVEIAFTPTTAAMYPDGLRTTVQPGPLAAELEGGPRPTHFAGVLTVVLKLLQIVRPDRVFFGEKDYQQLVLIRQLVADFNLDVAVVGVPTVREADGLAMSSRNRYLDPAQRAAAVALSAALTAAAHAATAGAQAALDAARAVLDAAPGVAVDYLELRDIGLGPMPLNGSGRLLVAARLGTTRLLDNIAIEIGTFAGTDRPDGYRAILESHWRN

As usually defined, the inhibition is the drop in the measured response relative to a control, in per cent. What is called viability is a read-out of living cells in per cent, often relative to untreated cells. With `O=C(C1CCCN(S(=O)(=O)c2cccc3nsnc23)C1)N1CCC2(CC1)OCCO2` (stereo not drawn), the inhibition was 0% (inactive) in experiment [1], -5% (inactive) in experiment [8] and 1.33% (inactive) in experiment [9]. Further, the viability is 97% in [2]; 97% (inactive) in experiment [4]; 100% (inactive) in [5]; 81.6% (inactive) in experiment [6]; 98.5% in [7] (setting [10]); 81.6% in experiment [7] (setting [11]). Also, the Her2 level in experiment [3] is 100% (inactive). Besides, the differential viability (reversal) in [7] (H69AR cells + 2 uM doxorubicin) was -16.9% (inactive).
For `Cc1[nH]c2c(Cl)cccc2c1CCN`, the inhibition in experiment [1] was 0% (inactive); in experiment [8], -4.67% (inactive); in experiment [9] it was 5.9% (inactive). Also, the viability was 97.5% in [2]; 97.5% (inactive) in experiment [4]; 84.4% (inactive) in [5]; 13.2% (active) in experiment [6]; 83.1% in experiment [7] (setting [10]); 13.2% in experiment [7] (setting [11]). For the same compound, in experiment [3], the Her2 level is 85.5% (inactive). For the same compound, the differential viability (reversal) in experiment [7] (H69AR cells + 2 uM doxorubicin) was -69.9% (inactive).
As to `NC(=O)OCCSc1nnc(-c2cccc(C(N)=S)c2)o1`, the inhibition is 2% (inactive) in experiment [1], -6% (inactive) in experiment [8] and 0.65% (inactive) in experiment [9]. The viability in experiment [2] was 103%; in experiment [4], 103% (inactive); in [5], 108% (inactive); in [6], 105% (inactive); in [7] (setting [10]), 91%; in [7] (setting [11]) it was 105%. Moreover, in experiment [3], the Her2 level was 88% (inactive). Also, the differential viability (reversal) in experiment [7] (H69AR cells + 2 uM doxorubicin) was 13.7% (inactive).
On to `O=C1CC[C@@]2(O)[C@H]3Cc4ccc(O)c5c4[C@@]2(CCN3CC2CC2)[C@H]1O5`, for which the inhibition was 4% (inactive) in [1], 0.26% (inactive) in experiment [8] and 2.17% (inactive) in experiment [9]. Also, the viability is 95% (inactive) in experiment [4]; 90.6% (inactive) in experiment [5]; 99.5% (inactive) in experiment [6]; 88.6% in experiment [7] (setting [10]); 99.5% in experiment [7] (setting [11]). Moreover, in [7] (H69AR cells + 2 uM doxorubicin), the differential viability (reversal) is 11% (inactive).
Regarding `CN1CCC(OC(=O)C2c3ccccc3Oc3ccccc32)CC1`, the inhibition in [1] was 2% (inactive); in experiment [8], -0.39% (inactive); in [9], -5.16% (inactive). Also, the viability in experiment [2] was 96.5%; in experiment [4] it was 96.5% (inactive); in [5], 64.3% (inactive); in [6], 86.4% (inactive); in experiment [7] (setting [10]), 85.5%; in experiment [7] (setting [11]), 86.4%. Besides, in experiment [3], the Her2 level is 96% (inactive). The differential viability (reversal) in experiment [7] (H69AR cells + 2 uM doxorubicin) is 0.945% (inactive).
With `CCN1c2nc3ccccn3c(=O)c2CC2(C(=O)N(C)C(=O)N(C)C2=O)C1C` (stereo not drawn), the inhibition in [1] is 0% (inactive); in experiment [8] it was -9.18% (inactive); in experiment [9] it was 2.9% (inactive). In addition, the viability was 119% (inactive) in [4]; 104% (inactive) in experiment [5]; 96% (inactive) in experiment [6]; 90% in experiment [7] (setting [10]); 96% in [7] (setting [11]). In experiment [7] (H69AR cells + 2 uM doxorubicin), the differential viability (reversal) is 5.97% (inactive).
As to `CC(C)C[C@H](NC(=O)[C@@H]1CCCN1C(=O)[C@@H](N)Cc1ccc(O)cc1)C(=O)NCC(N)=O` (H-YPLG-NH2), the inhibition in experiment [1] was 0% (inactive); in experiment [8] it was -2.73% (inactive); in [9], 0.33% (inactive). Further, the viability in experiment [4] was 105% (inactive); in experiment [5] it was 96.2% (inactive); in experiment [6] it was 97.6% (inactive); in experiment [7] (setting [10]), 96.8%; in experiment [7] (setting [11]), 97.6%. For the same compound, the differential viability (reversal) in experiment [7] (H69AR cells + 2 uM doxorubicin) is 0.84% (inactive).
Regarding `CCOP(=S)(OCC)c1ccc(N(C)C)cc1`, the inhibition in experiment [1] is 0% (inactive); in experiment [8], 4.29% (inactive); in experiment [9], -12.1% (inactive). Also, the viability in experiment [2] is 92.5%; in [4], 92.5% (inactive); in experiment [5], 93.6% (inactive); in experiment [6] it was 78.3% (inactive); in experiment [7] (setting [10]), 87.5%; in experiment [7] (setting [11]), 78.3%. Besides, the Her2 level in [3] was 104% (inactive). Besides, in experiment [7] (H69AR cells + 2 uM doxorubicin), the differential viability (reversal) is -9.22% (inactive).
As to `Clc1ccc(CSC(Cn2ccnc2)c2ccc(Cl)cc2Cl)cc1` (stereo not drawn), the inhibition in [1] was 0% (inactive). In addition, the viability in experiment [2] is 136%; in experiment [4] it was 136% (inactive); in experiment [7] (setting [10]) it was 48.3%; in experiment [7] (setting [11]), 33.7%. Further, the Her2 level in experiment [3] was 59% (inactive). Moreover, the differential viability (reversal) in [7] (H69AR cells + 2 uM doxorubicin) was -14.6% (inactive).
As for `Oc1ccc(C2NCc3ccccc3-n3cccc32)cc1Cl` (stereo not drawn), the inhibition is 0% (inactive) in [1], -6.18% (inactive) in experiment [8] and -3.17% (inactive) in experiment [9]. For the same compound, the viability in [2] was 98.5%; in experiment [4], 98.5% (inactive); in experiment [5], 112% (inactive); in experiment [6], 83.8% (inactive); in experiment [7] (setting [10]), 82.7%; in experiment [7] (setting [11]), 83.8%. For the same compound, the Her2 level in experiment [3] was 74.5% (inactive). Further, the differential viability (reversal) in [7] (H69AR cells + 2 uM doxorubicin) was 1.1% (inactive).
Take `CN1C(=O)CN=C(c2ccc(Cl)cc2)c2cc(Cl)ccc21`: the inhibition is 0% (inactive) in experiment [1], 0.39% (inactive) in [8] and 4.17% (inactive) in experiment [9]. Further, the viability in experiment [4] is 84% (inactive); in [5] it was 61.8% (inactive); in [6], 84.8% (inactive); in experiment [7] (setting [10]) it was 84.5%; in [7] (setting [11]) it was 84.8%. In addition, the differential viability (reversal) in [7] (H69AR cells + 2 uM doxorubicin) was 0.31% (inactive).
With `CC(C)(C)P(=O)(c1ccncc1)N1CCCC1` (stereo not drawn), the results for the inhibition in experiment [1], in experiment [8] and in experiment [9] were 4% (inactive), -7.3% (inactive) and -2.18% (inactive), respectively. Moreover, the viability in experiment [4] was 111% (inactive); in experiment [5], 105% (inactive); in experiment [6] it was 92.8% (inactive); in [7] (setting [10]), 98.6%; in [7] (setting [11]), 92.8%. Also, the differential viability (reversal) in [7] (H69AR cells + 2 uM doxorubicin) was -5.79% (inactive).
With `Clc1ccc(COC(Cn2ccnc2)c2ccc(Cl)cc2Cl)c(Cl)c1` (stereo not drawn), in experiment [1], the inhibition is 2% (inactive). The viability in experiment [2] was 105%; in experiment [4] it was 105% (inactive); in [5], 9.27% (active); in experiment [7] (setting [10]), 58.6%; in experiment [7] (setting [11]), 31%. For the same compound, the Her2 level in experiment [3] is 20% (active). For the same compound, the differential viability (reversal) in experiment [7] (H69AR cells + 2 uM doxorubicin) is -27.5% (inactive).
`C=CCN1C(=O)C2(C(C(=O)OCC)=C(N)Oc3c2c(=O)oc2ccccc32)c2ccccc21` (stereo not drawn): the figures for the inhibition in [1], in [8] and in experiment [9] were 0% (inactive), 0.27% (inactive) and 1.45% (inactive), respectively. Moreover, the viability in experiment [4] was 61% (inactive); in [5] it was 108% (inactive); in experiment [6], 98.2% (inactive); in experiment [7] (setting [10]), 109%; in [7] (setting [11]), 98.2%. In addition, the differential viability (reversal) in experiment [7] (H69AR cells + 2 uM doxorubicin) is -10.5% (inactive).
Take `C#C[C@]1(O)CC[C@H]2[C@@H]3CCC4=CC(=O)CC[C@]4(C)[C@H]3CC[C@@]21C`: the inhibition in experiment [1] is 4% (inactive); in experiment [8], -1.69% (inactive); in experiment [9] it was 11.2% (inactive). Also, the viability in [4] is 101% (inactive); in [5], 91.6% (inactive); in [6], 91.3% (inactive); in experiment [7] (setting [10]) it was 105%; in [7] (setting [11]), 91.3%. For the same compound, in experiment [7] (H69AR cells + 2 uM doxorubicin), the differential viability (reversal) is -13.7% (inactive).
As for `CC(C)[C@H]1C(=O)N2CCC[C@H]2[C@]2(O)O[C@](NC(=O)[C@@H]3C=C4c5cccc6[nH]cc(c56)C[C@H]4N(C)C3)(C(C)C)C(=O)N12`, the inhibition in [1] was 5% (inactive); in experiment [8] it was -0.78% (inactive); in [9], 7.17% (inactive). Moreover, the viability in experiment [4] was 104% (inactive); in experiment [5], 86.4% (inactive); in experiment [6], 104% (inactive); in experiment [7] (setting [10]), 103%; in experiment [7] (setting [11]), 104%. In addition, the differential viability (reversal) in experiment [7] (H69AR cells + 2 uM doxorubicin) was 0.81% (inactive).
